Measured values taken from publication PMC2855844 (Cancer immunology, immunotherapy : CII, 2009).
“Also recorded” adds a separate entry of the source.

What was measured:
[1] = system: human CD8^+ T cells; test: in vitro stimulation of human CD8^+ T cells; format: cell-based; settings: preliminary findings; listed as Hsd17b12^114T peptide
[2] = biological target: H2-K^d (Mus musculus, UniProt P01902); test: MHC stabilization assay; format: binding; settings: T2-K^d cells, 37°C, MFI with anti-H2-K^d mAb and FITC-conjugated anti-mouse IgG
Outline: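 Peptide-pulsed T2-Kd cells were kept at 37°C, then stained with anti-H2-Kd mAb (HB159) and FITC-conjugated anti-mouse IgG. Surface Kd was read as mean fluorescence intensity. Reference samples were unpulsed cells and peptide-pulsed cells held at 4°C.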

[3] = system: Meth A-specific CTL; format: cell-based, mouse; settings: E/T ratio 6:1, 4 h ^51Cr-release
Outline: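 Targets were T2-Kd cells pulsed with peptide, labeled with Na51CrO4, and plated at 1 × 10^3 per well. Meth A-specific CTL (cloned CD3+CD4−CD8+NK-1.1− line from Meth A-immune BALB/c mice) were added at E:T 6:1. Release was measured over 4 h and expressed as % specific lysis.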

[4] = T2-K^d cells pulsed with peptide

H2-K^d, sequence (P01902 whole entry, looked up): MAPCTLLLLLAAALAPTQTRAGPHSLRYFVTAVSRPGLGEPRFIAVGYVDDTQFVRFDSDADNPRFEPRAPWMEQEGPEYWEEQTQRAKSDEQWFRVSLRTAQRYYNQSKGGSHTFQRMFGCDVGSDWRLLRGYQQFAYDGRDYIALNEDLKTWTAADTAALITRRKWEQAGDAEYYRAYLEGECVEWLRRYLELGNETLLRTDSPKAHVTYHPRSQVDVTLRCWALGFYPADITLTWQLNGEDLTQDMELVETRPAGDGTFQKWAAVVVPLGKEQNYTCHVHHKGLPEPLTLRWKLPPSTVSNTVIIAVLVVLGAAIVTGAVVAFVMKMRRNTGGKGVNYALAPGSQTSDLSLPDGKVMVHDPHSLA

Row | affinity for H2-K^d molecules [2] | Sequence | immunogenicity, stimulation of human CD8^+ T cells in vitro [1] | affinity of Meth A CTL for peptide [3, 4] | recognition by Meth A-specific CTL (in words) [3, 4] | fold higher affinity of Meth A CTL (TYDKIKTGL vs IYDKIKTGL) ([3]; TYDKIKTGL over IYDKIKTGL, T2-K^d cells)
1 | ~ 1 × 10^−8 M | TYDKIKTGL | immunogenic; also recorded: can induce effectors cross-reactive against the HSD17B12_114–122 peptide, naturally presented by human tumor cell lines | ~ 1 × 10^−10 M | recognized by the Meth A-specific CTL | 100 ×
2 | ~ 1 × 10^−8 M | IYDKIKTGL | – | < 1e-08 M | – | –
